According to ChEMBL document CHEMBL3593206, “SAR Studies of Exosite-Binding Substrate-Selective Inhibitors of A Disintegrin And Metalloprotease 17 (ADAM17) and Application as Selective in Vitro Probes” (J Med Chem, 2015):

Tests used:
[1] = molecular target: T1, Disintegrin and metalloproteinase domain-containing protein 10 (Homo sapiens) (UniProt O14672); test: Inhibition of ADAM10 in human A549 cells assessed as inhibition of betacellulin shedding at 40 uM after 1 hr by ELISA; format: cell-based
T1 sequence (whole entry): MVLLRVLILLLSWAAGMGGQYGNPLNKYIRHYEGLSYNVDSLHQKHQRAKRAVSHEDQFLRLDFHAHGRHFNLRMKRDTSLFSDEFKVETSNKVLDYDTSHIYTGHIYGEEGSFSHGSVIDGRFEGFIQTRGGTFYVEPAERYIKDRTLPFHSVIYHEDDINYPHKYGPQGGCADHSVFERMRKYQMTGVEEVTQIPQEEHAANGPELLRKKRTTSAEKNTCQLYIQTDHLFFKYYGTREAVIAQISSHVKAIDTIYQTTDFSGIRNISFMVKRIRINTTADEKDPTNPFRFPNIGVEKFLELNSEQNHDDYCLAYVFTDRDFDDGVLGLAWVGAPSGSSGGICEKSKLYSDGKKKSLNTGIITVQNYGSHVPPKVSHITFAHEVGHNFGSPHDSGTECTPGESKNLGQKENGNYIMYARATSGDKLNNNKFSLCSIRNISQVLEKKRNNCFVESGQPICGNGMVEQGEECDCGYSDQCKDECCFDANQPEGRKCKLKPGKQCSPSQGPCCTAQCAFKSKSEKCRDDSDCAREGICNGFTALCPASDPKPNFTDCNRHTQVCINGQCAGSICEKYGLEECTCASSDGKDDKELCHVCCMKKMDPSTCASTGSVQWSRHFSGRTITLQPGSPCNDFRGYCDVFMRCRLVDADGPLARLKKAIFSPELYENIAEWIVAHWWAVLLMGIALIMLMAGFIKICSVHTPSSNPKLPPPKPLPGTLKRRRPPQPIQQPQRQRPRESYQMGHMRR
Outline: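 A549 cells were tested for betacellulin shedding at 40 μM, with Marimastat at 10 μM as control.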

[2] = molecular target: T2, Matrix metalloproteinase-14 (Homo sapiens, UniProt P50281); test: Inhibition of MMP14 (unknown origin) using Mca-KLPGL-Dnp-AR as substrate at 100 uM preincubated for 30 mins followed by substrate addition measured after 1 hr by fluorescence assay relative to control
[3] = molecular target: T3, Disintegrin and metalloproteinase domain-containing protein 17 (Homo sapiens, UniProt P78536); test: Inhibition of ADAM17 (unknown origin) preincubated for 30 mins followed by substrate addition measured every 30 mins for 2 hrs by fluorescence assay
Outline: (§1)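 Enzyme at 30 nM (3× solution) in 10 mM Hepes, 0.001% Brij-35, pH 7.5. Inhibitor series of 10 points, 1:3, from 300 μM, preincubated 30 min at RT. Glycosylated substrate added from a 30 μM 3× solution. Fluorescence (ex 360/em 460 nm) read every 30 min for 2 h. Inhibition taken from hydrolysis rates against substrate-only and substrate-plus-enzyme wells.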

ADAM17 (Homo sapiens) = test: Inhibition of ADAM17 in human SW480 cells assessed as inhibition of PMA-stimulated wild type PTK7 shedding at 25 to 100 uM after 16 hrs by Western blot analysis
[4] = molecular target: T1, Disintegrin and metalloproteinase domain-containing protein 10 (Homo sapiens); test: Inhibition of ADAM10 (unknown origin) at 100 uM preincubated for 30 mins followed by substrate addition measured every 30 mins for 2 hrs by fluorescence assay relative to control; outline: as §1
[5] = molecular target: T1, Disintegrin and metalloproteinase domain-containing protein 10 (Homo sapiens); test: Inhibition of ADAM10 in HTSMC assessed as inhibition of PMA-stimulated release of CXCL16 at 10 uM preincubated for 30 mins followed by PMA challenge measured after 4 to 24 hrs by ELISA
[6] = molecular target: T3, Disintegrin and metalloproteinase domain-containing protein 17; test: Inhibition of ADAM17 (unknown origin) at 100 uM preincubated for 30 mins followed by substrate addition measured every 30 mins for 2 hrs by fluorescence assay relative to control; outline: as §1
[7] = molecular target: T3, Disintegrin and metalloproteinase domain-containing protein 17; test: Inhibition of ADAM17 in human A549 cells assessed as effect on PMA-stimulated TGFalpha shedding up to 100 uM preincubated for 1 hr followed by PMA stimulation measured after 1 hr by ELISA; format: cell-based
Outline: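 TGFα shedding from PMA-treated A549 cells tested up to 100 μM. Marimastat at 10 μM served as control, with a non-PMA-treated control included; soluble TGFα measured in the supernatant.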

[8] = molecular target: T3, Disintegrin and metalloproteinase domain-containing protein 17; test: Inhibition of ADAM17 in human HT1080 cells assessed as inhibition of PMA-stimulated PTK7 L622D mutant shedding at 25 to 100 uM after 16 hrs by Western blot analysis; format: cell-based; conditions: HT-1080
Outline: (§2)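 PTK7 shedding tested at 25, 50 and 100 μM in PMA-stimulated cells. HT1080 fibrosarcoma cells carried the L622D PTK7 mutant uncleavable by MT1-MMP; SW480 colorectal cells expressed wild-type PTK7 endogenously. Soluble PTK7 was detected.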

[9] = molecular target: T3, Disintegrin and metalloproteinase domain-containing protein 17; test: Inhibition of ADAM17 in human A549 cells assessed as inhibition of PMA-stimulated heregulin shedding at 40 uM incubated for 1 hr followed by PMA stimulation measured after 1 hr; format: cell-based
Outline: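 Heregulin shedding in A549 cells, with all compounds tested at 40 μM.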

A549 = test: Cytotoxicity against human A549 cells assessed as inhibition of cell viability up to 33 uM after 72 hrs by CellTiter-Glo assay; format: cell-based; conditions: a549, 72 h
[10] = Cytotoxicity against CHOK1 cells assessed as inhibition of cell viability up to 33 uM after 72 hrs by CellTiter-Glo assay; format: cell-based, Cricetulus griseus; conditions: chinese hamster, cho-k1, 72 h
[11] = molecular target: T3, Disintegrin and metalloproteinase domain-containing protein 17; test: Inhibition of ADAM17 in human THP1 cells assessed as inhibition of LPS-stimulated TNFalpha cleavage at 25 uM after 1 hr by AlphaScreen assay relative to control; format: cell-based; conditions: THP-1
Outline: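 THP-1 cells grown in RPMI 1640 with 10% FBS and 0.05 mM 2-mercaptoethanol; 3000 cells per well. Compound given in 3% DMSO for 1 h, then LPS added (1 μg/mL final) and cells incubated overnight at 37 °C. TNFα detected by AlphaScreen using anti-TNFα acceptor beads and streptavidin donor beads, each step 1 h in the dark at RT.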

[12] = molecular target: T3, Disintegrin and metalloproteinase domain-containing protein 17; test: Inhibition of ADAM17 in human SW480 cells assessed as inhibition of PMA-stimulated wild type PTK7 shedding at 25 to 100 uM after 16 hrs by Western blot analysis; format: cell-based; outline: as §2
[13] = molecular target: T2, Matrix metalloproteinase-14; test: Inhibition of MMP14 (unknown origin) using Mca-KLPGL-Dnp-AR as substrate preincubated for 30 mins followed by substrate addition measured after 1 hr by fluorescence assay
Outline: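 Inhibitor as 10-point 1:3 dilutions from 300 μM, 30 min at RT. Substrate added from a 30 μM 3× solution. Single fluorescence read (ex 324/em 393 nm) after 1 h at RT.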

[14] = molecular target: T3, Disintegrin and metalloproteinase domain-containing protein 17; test: Inhibition of ADAM17 in HTSMC assessed as inhibition of LPS-stimulated IL-8 shedding at 10 uM preincubated for 30 mins followed by LPS challenge measured after 4 to 24 hrs by ELISA
Outline: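 HTSMCs stimulated with LPS for IL-8 release; compounds at 10 μM. Mean ± SEM, n = 3 from three independent experiments; one-way ANOVA with Dunnett post hoc test.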

T3 sequence (P78536 whole entry, the tested form may be a part): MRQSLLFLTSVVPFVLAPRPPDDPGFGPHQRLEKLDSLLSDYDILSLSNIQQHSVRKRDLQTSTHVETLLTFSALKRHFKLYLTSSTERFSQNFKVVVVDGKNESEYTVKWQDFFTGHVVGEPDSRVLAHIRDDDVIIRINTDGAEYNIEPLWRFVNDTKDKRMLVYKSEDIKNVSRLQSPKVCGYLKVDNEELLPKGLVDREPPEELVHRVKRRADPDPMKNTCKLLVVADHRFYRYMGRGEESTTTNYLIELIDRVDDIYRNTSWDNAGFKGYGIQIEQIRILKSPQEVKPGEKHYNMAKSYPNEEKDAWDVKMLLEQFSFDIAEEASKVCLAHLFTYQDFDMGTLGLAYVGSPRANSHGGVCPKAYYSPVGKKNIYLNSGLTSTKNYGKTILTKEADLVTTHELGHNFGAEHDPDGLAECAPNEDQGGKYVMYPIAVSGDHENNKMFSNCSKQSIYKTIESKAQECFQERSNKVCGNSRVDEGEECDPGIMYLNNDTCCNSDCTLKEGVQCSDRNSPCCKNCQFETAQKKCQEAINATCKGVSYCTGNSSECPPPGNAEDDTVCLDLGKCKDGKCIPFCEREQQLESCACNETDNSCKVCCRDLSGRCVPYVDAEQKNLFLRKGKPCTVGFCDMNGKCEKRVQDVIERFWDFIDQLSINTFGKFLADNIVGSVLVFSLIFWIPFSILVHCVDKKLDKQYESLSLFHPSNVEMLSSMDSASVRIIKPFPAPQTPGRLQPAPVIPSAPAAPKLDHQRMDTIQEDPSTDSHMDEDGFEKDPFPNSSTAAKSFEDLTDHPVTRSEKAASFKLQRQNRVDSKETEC

Row | Compound | inhibition [1] [%] | inhibition [2] [%] | IC50 [3] [µM] | inhibition (ADAM17 (Homo sapiens)) [%] | inhibition [4] [%] | inhibition [5] [%] | inhibition [6] [%] | inhibition [7] [%] | inhibition [8] [%] | inhibition [9] [%] | Activity (A549) | Activity [10] | inhibition [11] [%] | inhibition [12] [%] | IC50 [13] [µM] | inhibition [14] [%]
1 | O=C1NC[C@H](Cc2ccccc2)N(C[C@@H]2CCCN2C[C@@H](CC2CCCCC2)N2C[C@H](Cc3ccc(O)cc3)N(CCc3ccccc3)C(=O)C2=O)C1=O | 0 | 27 | 5.4 | 0 | 0 | 0 | 100 | 0 | 0 | 0 | Non-toxic | Non-toxic | 36 | 0 | > 100 | 18
2 | CCCC[C@H]1CN([C@@H](Cc2ccc(O)cc2)CN2CCC[C@H]2CN2C(=O)C(=O)NC[C@H]2Cc2ccc3ccccc3c2)C(=O)C(=O)N1CCC12CC3CC(CC(C3)C1)C2 | 0 | 0 | 5.7 | 0 | 0 | 0 | 100 | 0 | 0 | 0 | Non-toxic | Non-toxic | 57 | 0 | > 100 | 62
3 | O=C1NC[C@@H](Cc2ccc(O)cc2)N(C[C@@H]2CCCN2C[C@@H](Cc2ccc3ccccc3c2)N2CC(Cc3ccc(O)cc3)N(CCC34CC5CC(CC(C5)C3)C4)C(=O)C2=O)C1=O (single isomer, unassigned) | 0 | 25 | 4.2 | 0 | 0 | 0 | 95 | 0 | 25 | 100 | Non-toxic | Non-toxic | 43 | 0 | > 100 | 36
